From ChEMBL document CHEMBL2346655, “Synthesis and in vitro biological evaluation of 2,6,9-trisubstituted purines targeting multiple cyclin-dependent kinases” (Eur J Med Chem, 2013)
Activity calls are given as the source filed them. No cut-off for these calls is given here.

Assays:
[1] = molecular target: T1, CDK9/cyclin T1 (Homo sapiens) (UniProt O60563+P50750); assay: Inhibition of CDK9/CyclinT1 in human HCT116 cells assessed as increase in p53 expression at 1 to 5 uM after 24 hrs by immunoblotting analysis; type: cell-based; conditions: HCT-116
Procedure, shortened: (§1)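 Immunoblot: cells lysed by harvesting in Laemmli sample buffer, proteins run on SDS-PAGE, electroblotted to nitrocellulose, blocked, primary antibodies overnight, peroxidase-conjugated secondaries, ECL detection by CCD camera. Antibodies included anti-phospho RNA polymerase II (S2), anti-RNA polymerase II (ARNA-3), anti-p53 (DO-1), anti-p21waf1 (118), anti-PCNA.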

[2] = molecular target: T1, CDK9/cyclin T1 (Homo sapiens); assay: Inhibition of CDK9/CyclinT1-mediated phosphorylation of RNA polymerase 2 at Ser5 in human K562 cells up to 25 uM after 24 hrs by immunoblotting analysis; type: cell-based; procedure, shortened: as §1
HCT-116 [3] = assay: Induction of apoptosis in human HCT116 cells assessed as caspase-3 activation up to 5 uM after 24 hrs by immunoblotting analysis; type: functional, cell-based
Procedure, shortened: (§2)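 Cells were treated for 24 h, harvested directly into Laemmli sample buffer, and run on SDS-PAGE. Proteins were blotted to nitrocellulose, blocked, probed overnight with primary antibodies, then with peroxidase-linked secondaries. Bands were detected by ECL with a CCD camera. PCNA and tubulin served as loading references.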

HCT-116 [4] = assay: Induction of apoptosis in human HCT116 cells assessed as caspase-3/7 activation up to 25 uM by fluorescence assay; type: functional, cell-based
Procedure, shortened: (§3)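 After 24 h treatment, cells were lysed on ice for 20 min in pH 7.4 HEPES/KCl/EDTA/EGTA/0.2% CHAPS buffer with protease inhibitors and cleared at 10,000 × g for 30 min at 4 °C. Protein was equalized, then incubated for 1 h with 100 μM Ac-DEVD-AMC in PIPES buffer pH 7.3 containing DTT. Fluorescence was read at 355/460 nm; 100 μM Ac-DEVD-CHO served as the negative control.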

[5] = molecular target: T2, Cyclin-dependent kinase 7/ cyclin H (Homo sapiens) (UniProt P51946+P50613); assay: Inhibition of CDK7/CyclinH/MAT1-mediated phosphorylation of RNA polymerase 2 at Ser5 in human K562 cells up to 25 uM after 24 hrs by immunoblotting analysis; type: cell-based
MCF7 [6] = assay: Cytotoxicity against human MCF7 cells assessed as reduction in number of viable cells after 72 hrs by fluorescence assay; type: functional, cell-based; conditions: MCF7, 72 h
Procedure, shortened: (§4)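 Three-fold compound dilutions tested in triplicate on cultured cells for 72 h. Viable cells detected by adding Calcein AM and reading fluorescence at 485/538 nm (ex/em).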

K562 [7] = assay: Cell cycle arrest in human K562 cells assessed as accumulation at subG1 phase at 1 uM after 24 hrs by propidium iodide staining-based flow cytometric analysis (reference value: 2.4%); type: functional
Procedure, shortened: (§5)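 Sub-confluent cells treated at several concentrations for 24 h, then pulsed with 10 μM BrdU for 30 min at 37 °C before harvest. Cells were PBS-washed, fixed in 70% ethanol, denatured in 2 M HCl and neutralized. Stained with fluorescein anti-BrdU and propidium iodide; DNA content read by flow cytometry with 488 nm excitation.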

HCT-116 [8] = assay: Cell cycle arrest in human HCT116 cells assessed as accumulation at S phase at 5 uM after 24 hrs by propidium iodide staining-based flow cytometric analysis (reference value: 31.6%); type: functional; procedure, shortened: as §5
HCT-116 [9] = assay: Cell cycle arrest in human HCT116 cells assessed as accumulation at G2/M phase at 5 uM after 24 hrs by propidium iodide staining-based flow cytometric analysis (reference value: 19.6%); type: functional; procedure, shortened: as §5
K562 [10] = assay: Cell cycle arrest in human K562 cells assessed as accumulation at G2/M phase at 1 uM after 24 hrs by propidium iodide staining-based flow cytometric analysis (reference value: 13.8%); type: functional; procedure, shortened: as §5
[11] = molecular target: T1, CDK9/cyclin T1 (Homo sapiens); assay: Inhibition of CDK9/CyclinT1 in human HCT116 cells assessed as decrease in Mdm2 expression at 1 to 5 uM after 24 hrs by immunoblotting analysis; type: cell-based; conditions: HCT-116; procedure, shortened: as §1
[12] = molecular target: T2, Cyclin-dependent kinase 7/ cyclin H (Homo sapiens); assay: Inhibition of CDK7/CyclinH/MAT1-mediated phosphorylation of RNA polymerase 2 at Ser2 in human K562 cells up to 25 uM after 24 hrs by immunoblotting analysis; type: cell-based
Procedure, shortened: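 Treated cells were lysed in Laemmli buffer and separated by SDS-PAGE, then transferred to nitrocellulose. Blots were probed overnight with phospho-RNA polymerase II (S2) and total RNA polymerase II (clone ARNA-3) antibodies, followed by peroxidase secondaries. Signal was developed by ECL on a CCD camera.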

HCT-116 [13] = assay: Cell cycle arrest in human HCT116 cells assessed as accumulation at G1 phase at 5 uM after 24 hrs by propidium iodide staining-based flow cytometric analysis (reference value: 48.8%); type: functional; procedure, shortened: as §5
HOS = assay: Ratio of roscovitine IC50 to compound IC50 for human HOS cells; type: functional
Procedure, shortened: (§6)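 Cytotoxicity IC50s underlying the ratio: cells treated in triplicate with three-fold compound dilutions for 72 h, then Calcein AM added and live-cell fluorescence read at 485/538 nm (ex/em).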

[14] = molecular target: T1, CDK9/cyclin T1 (Homo sapiens); assay: Inhibition of CDK9/CyclinT1-mediated phosphorylation of RNA polymerase 2 at Ser2 in human K562 cells up to 25 uM after 24 hrs by immunoblotting analysis; type: cell-based; procedure, shortened: as §1
K562 [15] = assay: Induction of apoptosis in human K562 cells assessed as caspase-3/7 activation by fluorescence assay; type: functional, cell-based; procedure, shortened: as §3
K562 [16] = assay: Cell cycle arrest in human K562 cells assessed as accumulation at S phase at 1 uM after 24 hrs by propidium iodide staining-based flow cytometric analysis (reference value: 38.8%); type: functional; procedure, shortened: as §5
HCT-116 [17] = assay: Induction of apoptosis in human HCT116 cells assessed as change in PUMA level up to 5 uM after 24 hrs by immunoblotting analysis; type: functional, cell-based; procedure, shortened: as §2
K562 [18] = assay: Induction of apoptosis in human K562 cells assessed as PARP cleavage up to 5 uM after 24 hrs by immunoblotting analysis; type: functional, cell-based; procedure, shortened: as §2
CCRF-CEM [19] = assay: Cytotoxicity against human CEM cells assessed as reduction in number of viable cells after 72 hrs by fluorescence assay; type: functional, cell-based; procedure, shortened: as §4
CCRF-CEM [20] = assay: Ratio of roscovitine IC50 to compound IC50 for human CEM cells; type: functional; procedure, shortened: as §6
HCT-116 [21] = assay: Cell cycle arrest in human HCT116 cells assessed as accumulation at G1 phase at 1 uM after 24 hrs by propidium iodide staining-based flow cytometric analysis (reference value: 48.8%); type: functional; procedure, shortened: as §5
K562 [22] = assay: Induction of apoptosis in human K562 cells assessed as change in PUMA level up to 5 uM after 24 hrs by immunoblotting analysis; type: functional, cell-based; procedure, shortened: as §2
HCT-116 [23] = assay: Cell cycle arrest in human HCT116 cells assessed as accumulation at subG1 phase at 1 uM after 24 hrs by propidium iodide staining-based flow cytometric analysis (reference value: 1.4%); type: functional; procedure, shortened: as §5
MCF7 [24] = assay: Ratio of roscovitine IC50 to compound IC50 for human MCF7 cells; type: functional; procedure, shortened: as §6
K562 [25] = assay: Cell cycle arrest in human K562 cells assessed as accumulation at subG1 phase at 5 uM after 24 hrs by propidium iodide staining-based flow cytometric analysis (reference value: 2.4%); type: functional; procedure, shortened: as §5
HCT-116 [26] = assay: Induction of apoptosis in human HCT116 cells assessed as change in BCL2 level up to 5 uM after 24 hrs by immunoblotting analysis; type: functional, cell-based; procedure, shortened: as §2
HCT-116 [27] = assay: Cell cycle arrest in human HCT116 cells assessed as accumulation at G1 phase at 0.2 uM after 24 hrs by propidium iodide staining-based flow cytometric analysis (reference value: 48.8%); type: functional; procedure, shortened: as §5

CC[C@@H](Nc1nc(NCc2cc(Cl)ccc2O)c2ncn(C(C)C)c2n1)C(C)O (mixture of isomers)
inhibition [1]: Active | inhibition [2]: Active | Activity (HCT-116 [3]): inactive | Activity (HCT-116 [4]): Active | inhibition [5]: Active | IC50 (MCF7 [6]): 2600 nM | Activity (K562 [7]): 3.3% | Activity (HCT-116 [8]): 33.7% | Activity (HCT-116 [9]): 37.9% | Activity (K562 [10]): 28.7% | inhibition [11]: Active | inhibition [12]: Active | Activity (HCT-116 [13]): 29.5% | Ratio IC50 (HOS): >9 | inhibition [14]: Active | Activity (K562 [15]): Dose-dependent effect | Activity (K562 [16]): 39.8% | Activity (HCT-116 [17]): inactive | Activity (K562 [18]): Active | IC50 (CCRF-CEM [19]): 1600 nM | Ratio IC50 (CCRF-CEM [20]): >9 | Activity (HCT-116 [21]): 39.4% | Activity (K562 [22]): inactive | Activity (HCT-116 [23]): 3.3% | Ratio IC50 (MCF7 [24]): >9 | Activity (K562 [25]): 10.9% | Activity (HCT-116 [26]): inactive | Activity (HCT-116 [27]): 45.6%
